# Compound activity (PubChem)
# rCAG RNA binder – binds r(CAG) RNA repeats | 370,000 tested, 1.3% active | r(CAG) RNA repeat, TO-PRO-1 dye displacement fluorescence | inhibition, % at 3 µM;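 active = inhibition above the plate cutoff, the mean of all test compounds on that plate plus 3 SD, cut at about 35% in these data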;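 note: 0% = DMSO alone and 100% = 100 µM mitoxantrone as full dye displacement; higher means more dye released from RNA so lower well fluorescence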
# core dimer inh – blocks dimerization of HCV core protein. TR-FRET GST/Flag-core106 dimerization, 1536-well. inhibition, % at 5 µM. 300,000 tested, 0.33% active. AID 1899;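 active = inhibition above the mean of all tested compounds plus 3 SD, set per screening campaign, cut at about 45% in these data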
#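 Assay system: Tagged HCV core106 pair (GST and Flag) | Buffer or medium: KF-containing HEPES buffer, pH 7.45, DTT, CHAPS, BSA | Also added: Eu donor and XL665 acceptor anti-tag antibodies | Dosing: One concentration, 5 µM, in 0.5% DMSO | Timing: 4 h at 22.5 °C | Technique: TR-FRET 671 and 617 nm emission | Repeats: Singlicate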
# ABHD5-PLIN5 inh – ABHD5-PLIN5 protein interaction inhibition. Q00G26+Q8WTS1. Split G. princeps luciferase complementation, luminescence, 4 h. inhibition, % at 4 µM. 360,000 tested, 0.78% active. AID 602281;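 active = inhibition above the mean inhibition across every tested compound plus 3 SD, cut at about 22% in these data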;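 note: 0% = DMSO only wells and the 100% control is not disclosed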
# Target sequence (Q00G26 whole entry, looked up): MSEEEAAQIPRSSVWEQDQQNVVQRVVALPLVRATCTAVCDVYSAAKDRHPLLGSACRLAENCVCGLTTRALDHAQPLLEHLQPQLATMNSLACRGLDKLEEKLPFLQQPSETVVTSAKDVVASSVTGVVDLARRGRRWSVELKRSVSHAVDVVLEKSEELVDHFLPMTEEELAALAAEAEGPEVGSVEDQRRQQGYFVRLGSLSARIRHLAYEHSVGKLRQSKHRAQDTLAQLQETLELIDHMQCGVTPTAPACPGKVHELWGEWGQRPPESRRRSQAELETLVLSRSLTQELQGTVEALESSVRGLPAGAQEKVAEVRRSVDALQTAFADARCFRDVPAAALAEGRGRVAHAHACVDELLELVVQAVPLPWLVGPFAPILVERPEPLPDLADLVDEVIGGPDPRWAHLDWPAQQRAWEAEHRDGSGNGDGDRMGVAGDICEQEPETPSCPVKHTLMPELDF
# Target sequence (Q8WTS1 whole entry, looked up): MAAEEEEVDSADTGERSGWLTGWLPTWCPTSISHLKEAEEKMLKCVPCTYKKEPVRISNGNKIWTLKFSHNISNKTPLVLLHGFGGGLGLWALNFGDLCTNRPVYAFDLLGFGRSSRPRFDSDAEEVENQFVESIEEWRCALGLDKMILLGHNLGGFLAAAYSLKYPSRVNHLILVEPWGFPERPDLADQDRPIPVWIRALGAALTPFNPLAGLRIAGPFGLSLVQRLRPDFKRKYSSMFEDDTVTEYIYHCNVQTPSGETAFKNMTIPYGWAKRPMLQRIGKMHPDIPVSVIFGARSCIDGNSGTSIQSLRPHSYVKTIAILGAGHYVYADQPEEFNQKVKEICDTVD
# NadD block – NadD (S. aureus) enzyme inhibition. purified NadD enzyme, colorimetric absorbance read-out. inhibition, % at 20 µM. 360,000 tested, 0.78% active. AID 602399; in the data active = inhibition above about 26%
# rCAG binder conf – r(CAG) RNA repeat binding, confirmation. shares compounds with rCAG RNA binder. TO-PRO-1 dye displacement fluorescence. inhibition, % at 3 µM. 4,300 tested, 70% active. AID 652065;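 active = inhibition above a per-plate cutoff, the mean inhibition of sample wells plus 3 SD, cut at about 35% in these data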;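 note: loss of TO-PRO-1 fluorescence as compound displaces dye from 1x1 AA loop RNA; 0% = DMSO only wells and 100% = 100 µM mitoxantrone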
# DNA CAG counter – disrupts DNA CAG TO-PRO-1 complex, flagging rCAG hits; shares compounds with rCAG RNA binder; inhibition, % at 3 µM; 4,300 tested, 94% active; d(CAG) DNA oligo TO-PRO-1 dye displacement, fluorescence;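 active = inhibition above its plate's cutoff, the mean test-well inhibition plus 3 SD, cut at about 4.8% in these data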;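 note: 0% = DNA dye mix with DMSO and 100% = 100 µM mitoxantrone; hits displace the dye from DNA and so lower well fluorescence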
# DNA CAG DR – counter-screen for rCAG binders: inhibitors of DNA CAG TO-PRO-1 complex; 250 tested, 20% active; IC50, µM; DNA CAG/GTC duplex TO-PRO-1 dye displacement fluorescence; shares compounds with rCAG RNA binder; AID 686960; in the data active = IC50 below about 10 µM
# * = called active by the depositor; i = inactive; · = not tested or not shown. Sampled rows, rich in hits. Any-hit rate of the full collection: about 2.6%.
SMILES,rCAG RNA binder,core dimer inh,ABHD5-PLIN5 inh,NadD block,rCAG binder conf,DNA CAG counter,others
N#Cc1c(-c2ccco2)nc(SCC(=O)Nc2cccc(Cl)c2)[nH]c1=O,72*,11,1,14,72*,27*,DNA CAG DR=i
CC1CCc2c(sc(NC(=O)COC(=O)c3ccc(O)cc3)c2C#N)C1 (configuration not stated),39*,21,-13,16,37*,19*,
N=C1/C(=C\c2ccc(Br)o2)C(=O)N=C2SC(CC(=O)N3CCOCC3)=NN12,36*,0,-2,1,18,5.1*,
Cc1noc(NS(=O)(=O)c2ccc(NC(=O)C34CC5CC(C3)CC(n3cnc(Br)n3)(C5)C4)cc2)c1C,41*,-8,9,6,29,7.6*,
Cc1ccccc1S(=O)(=O)Nc1nc2ccccc2nc1N1CCc2ccccc2C1,35*,9,2,6,45*,15*,
CC(C)(C)OC(=O)N1CCC(NC(=O)c2[nH]c(C(F)(F)F)nc2-c2ccccc2)CC1,4,·,-9,3,·,·,
C=CCSc1nsc(NC(=O)Nc2ccc(F)cc2)n1,69*,1,-12,-3,20,20*,
CC(C)NC(=O)CCn1nnc(-c2cccs2)n1,1,·,·,·,·,·,
Oc1ccc(-c2cc(-c3ccc(O)cc3)nc(-c3ccccc3)n2)cc1,65*,4,9,2,51*,26*,DNA CAG DR=i
O=C(NNC(=S)NC1CCCCC1)c1cccc(S(=O)(=O)Nc2ccccc2Cl)c1,56*,18,-5,3,51*,19*,
COc1ccc(NS(=O)(=O)c2ccc3nc(COc4ccc5ccccc5c4)[nH]c3c2)cc1,51*,14,1,30,19,14*,
O=C(Nc1cccc(S(=O)(=O)N2CCCCC2)c1)c1ccccc1NS(=O)(=O)c1ccc(F)cc1,61*,32,13,4,76*,36*,
CN1CCC(=C2c3ccccc3CCc3sccc32)CC1,·,-11,17,2,·,·,
COc1ccc([C@@H]2CC=C(C(=O)O)[C@H](c3ccc(Cl)cc3)N2S(=O)(=O)c2ccccc2C)cc1,47*,15,1,1,60*,25*,
COc1ccccc1N(Cc1ccccc1)S(=O)(=O)c1cccc(C(=O)O)c1,29,4,5,-3,·,·,
O=S(=O)(Nc1ccc(Cl)cc1NS(=O)(=O)c1ccccc1)c1ccccc1,81*,·,-1,0,73*,38*,
O=C(N/N=C/c1cn(-c2cccs2)nc1-c1ccccc1)c1ccccc1Br,22,16,-10,17,·,·,
O=S1(=O)CC(N2CCN(Cc3ccccc3F)CC2)CN1Cc1cn(Cc2ccc(C(F)(F)F)cc2)nn1 (configuration not stated),-1,·,-8,-4,·,·,
CC(C)C(N)c1csc(NC(=O)Nc2cccc(Cl)c2)n1 (configuration not stated),44*,·,-3,-8,51*,8.4*,
CC(C)(C)c1ccc(-c2nnc(SCC(=O)Nc3ccc(S(=O)(=O)Nc4nccs4)cc3)n2Cc2ccco2)cc1,51*,·,·,·,47*,20*,
Cc1ccc(OCC(=O)Nc2cc(NC(=O)COc3ccc(C)cc3)cc(C(=O)O)c2)cc1,70*,15,2,6,64*,25*,
O=C(NNC(=S)NCCc1ccccc1)c1ccc(Br)s1,54*,-1,-8,-1,47*,14*,DNA CAG DR=>30
O=C(C[C@@H]1C[C@H]2c3cc(NC(=O)C4CCC4)ccc3O[C@H]2[C@@H](CO)O1)NCc1ccc(-c2ccccc2)cc1,3,·,11,2,·,·,
O=C(CSc1nnc(-c2ccccc2F)n1C1CCCCC1)Nc1cc(C(=O)O)ccc1Cl,38*,·,-3,3,34,6.9*,
Cc1cccc(C)c1NC(=O)C(c1ccccc1OC(F)(F)F)N1CCC(c2ccccc2)CC1 (configuration not stated),1,·,-5,·,·,·,
SMILES,rCAG RNA binder,core dimer inh,ABHD5-PLIN5 inh,NadD block,rCAG binder conf,DNA CAG counter,others
CCOC(=O)[C@]12CCC=C1N(Cc1cccc3ccccc13)C(=O)[C@H](CC(=O)NCCc1ccccc1OC)C2,6,·,10,-8,·,·,
CCc1nnc(NS(=O)(=O)c2ccc(NC(=O)c3ccc(S(=O)(=O)N(CC)CC)cc3)cc2)s1,76*,14,4,4,67*,29*,
CCCCCCc1c[nH]c2ccc(O)c(-c3ccccc3)c12,7,·,·,·,·,·,
C[C@H](CO)N1C[C@H](C)[C@@H](CN(C)S(=O)(=O)c2cccc(C#N)c2)OCc2cnnn2CCCC1=O,0,·,-2,-2,·,·,
O=C(O)CCC(=O)Nc1ccc(-c2csc(Nc3cccc4ccccc34)n2)cc1,49*,·,-10,4,49*,18*,
CCCc1cc(=O)[nH]c(NCc2ccc(Cl)cc2)n1,5,-6,6,2,·,·,
O=C(CN1C(=O)/C(=C2/SC(=S)N(CCS(=O)(=O)O)C2=O)c2ccccc21)Nc1cccc(C(F)(F)F)c1,91*,·,1,34*,94*,78*,
Cc1noc(NS(=O)(=O)c2ccc(NC(=O)CSc3nc4c(cc3C#N)CCCC4)cc2)c1C,41*,3,5,7,33,11*,
NC(=O)c1ccccc1NS(=O)(=O)c1ccc(F)cc1,3,1,-1,-1,·,·,
CCc1nc2c(OCc3ccccc3C)cccn2c1N(C)C(=O)C(C)C,-2,·,6,0,·,·,
CCn1nc(NS(=O)(=O)c2ccc([N+](=O)[O-])cc2)c2cc3cc(C)ccc3nc21,16,-7,-2,11,·,·,
Cc1nc2ccc(C(=O)N3CCC(O)(Cc4ccccc4)CC3)cn2c1N(C)C(=O)CCc1ccccc1,0,·,-2,4,·,·,
C=CCOc1c(Br)cc(/C=C2\SC(=Nc3ccccc3)NC2=O)cc1OC,16,·,1,21,·,·,
COc1cc(NS(=O)(=O)c2ccc(NC(=O)c3cccs3)cc2)nc(OC)n1,15,4,3,-8,·,·,
CCN(CC)c1nc(N)c2c(N)n(-c3ccccc3C)c(=S)c(C#N)c2c1C#N,98*,43,-13,26,93*,69*,
COc1ccc(/C=C2\SC(=S)N(CCCC(=O)Nc3cccc(C(=O)O)c3)C2=O)cc1OC,23,7,4,15,·,·,
Cc1cc(/C=C2/C(=N)N3C(=NC2=O)SN=C3S(C)(=O)=O)c(C)n1-c1ccccc1F,80*,20,4,10,83*,56*,
